Measurements gathered from unrelated publications.
Lines come from different studies, so protocols differ.
Target: Serine/threonine-protein kinase PLK3 (PLK3, Homo sapiens, UniProt Q9H4B4)

SMILES | test | setting | measurement | result
CCN(CC)c1ccc(C2=NNC(=O)CC2C)cc1[N+](=O)[O-] (stereo not shown) | enzyme activity, inhibitor | 10 µM | remaining activity | 104%
CC(C)(C)c1nc2c(s1)c1nc(N)ncc1c1ccc(NS(=O)(=O)c3c(F)cccc3F)c(F)c12 | enzyme activity, inhibitor, radiometric | 1 µM | remaining activity | 91%
Cc1cc(NC(=O)c2cccc3cc(-c4cccc5[nH]nc(N)c45)ccc23)ccc1F | enzyme activity, inhibitor | 0.1 µM | activity vs control | 92%
CCN(CC)CCNC(=O)c1c(C)[nH]c(/C=C2\C(=O)Nc3ccc(F)cc32)c1C | enzyme activity, inhibitor | 0.3 µM | inhibition | -10%
O=C(Nc1cnn(-c2csc(C(=O)NC3COC3)c2)c1)Nc1c(F)cccc1Cl | enzyme activity, inhibitor | 5 µM | remaining activity | 96%
CCCS(=O)(=O)Nc1ccc(F)c(C(=O)c2c[nH]c3ncc(-c4ccc(Cl)cc4)cc23)c1F | enzyme activity, inhibitor | 1 µM | inhibition | < 10%
O=C(NC[C@@H]1[C@H]2CN(C(=O)OCc3cc(C(F)(F)F)cc(C(F)(F)F)c3)C[C@@H]12)c1ccc2[nH]nnc2c1 | cell-free assay, competition with immobilised ligand | 1 µM | remaining binding | 89%
Cc1cnc(NC2CCOCC2)nc1-n1cnc(C(=O)NC(CN)c2cc(F)cc(Cl)c2)c1 (stereo not shown) | enzyme activity, inhibitor, radiometric | 1 µM | remaining activity | 88%
O=C(Nc1cnn(-c2csc(C(=O)NC3COC3)c2)c1)Nc1ccccc1Cl | enzyme activity, inhibitor | 5 µM | remaining activity | 96.1%
O=C1NC(=O)c2cc(Nc3ccc(F)cc3)c(Nc3ccc(F)cc3)cc21 | cell-free assay | 0.5 µM | remaining signal | 98%
CCCOc1ccc([C@H]2[C@H](C(=O)O)[C@@H](c3ccc4c(c3)OCO4)CN2CC(=O)Nc2c(CC)cccc2CC)cc1 | cell-free assay, competition with immobilised ligand | 1 µM | remaining binding | 83%
COc1cc2ncnc(Nc3ccc(Oc4ccccc4)c(C)c3C)c2cc1OC | enzyme activity, inhibitor | 1 µM | inhibition | -16%
CSc1cccnc1N1CCN(Cc2nc3ccccc3[nH]2)CC1 | cell-free assay, competition with immobilised ligand | 1 µM | remaining binding | 80%
CCOc1cc(-c2nncn2C)ccc1Nc1ncc2cc(C)nc(NCC(C)(C)C)c2n1 | enzyme activity, inhibitor, FRET | 1 µM | inhibition | 19%
N#CCCc1ccc2c(c1)-c1[nH]c3ccc([N+](=O)[O-])cc3c1CC(=O)N2 | cell-free assay | 0.5 µM | remaining signal | 99.7%
CC(C)(O)[C@H]1CC[C@H](Nc2ccc3ncc(-c4cccc(C(F)(F)F)c4)n3n2)CC1 | enzyme activity, inhibitor | 1 µM | remaining activity | 102%
Nc1cnc(N2CCc3cc(S(=O)(=O)Nc4c(F)cc(Cl)cc4F)cc(N4CCCC4=O)c32)nc1 | cell-free assay, competition with immobilised ligand | 1 µM | remaining binding | 100%
Cc1ccc(C(=O)NCc2ccsc2)cc1C#Cc1cn(C(C)C)c2ncnc(N)c12 | enzyme activity, inhibitor | 1 µM | activity vs control | 118%
CNC(=O)c1cc(Oc2ccc(NC(=O)Nc3ccc(Cl)c(C(F)(F)F)c3)cc2)ccn1 | enzyme activity, inhibitor | 0.3 µM | inhibition | -12%
COc1ccc2c(O[C@@H]3C[C@H]4C(=O)N[C@]5(C(=O)O)CC5/C=C\CCCCC[C@H](NC(=O)OC5CCCC5)C(=O)N4C3)cc(-c3csc(NC(=O)C(C)C)n3)nc2c1C (stereo partly shown) | cell-free assay, competition with immobilised ligand | 1 µM | remaining binding | 79%
COc1cc(-c2cc(-c3ccc(N4CCNCC4)cc3)cnc2C)cc(OC)c1OC | enzyme activity, inhibitor | 1 µM | inhibition | 1%
CNC(=O)Nc1ccc2c(c1)[C@@]1(CC2)OC(=O)N(CC(=O)N(Cc2ccc(F)cc2)[C@@H](C)C(F)(F)F)C1=O | cell-free assay, competition with immobilised ligand | 1 µM | remaining binding | 84%
CS(=O)(=O)Nc1cccc(-c2csc(NC(=O)CSc3nc4nccnc4c(=O)n3CCc3ccccc3)n2)c1 | enzyme activity, inhibitor | 10 µM | inhibition | 6%
O=C1NC(c2ccccn2)Sc2ccccc21 (stereo not shown) | cell-free assay, competition with immobilised ligand | 1 µM | remaining binding | 88%
Cc1ccc(Nc2nccc(N(C)c3ccc4c(C)n(C)nc4c3)n2)cc1S(N)(=O)=O | enzyme activity, inhibitor | 10 µM | inhibition | -9%
